A word on the inhibition: it is the relative decrease from the control value, in per cent. For orientation: IC50 means the concentration that inhibits the measured activity by half. By Ki is commonly meant a dissociation constant, usually derived from enzyme kinetics or from competition with a known ligand.

Calls of active or inactive are those of the source. The calls are words filed in the database; no cut-off is given here.

The source of these data is ChEMBL document CHEMBL4665666, “Discovery and characterization of trypanocidal cysteine protease inhibitors from the 'malaria box'” (Eur J Med Chem, 2019).

For series [1], the target named is Cruzipain (Trypanosoma cruzi) (UniProt P25779). Description: Inhibition of recombinant Trypanosoma cruzi cruzain at 5 uM using Z-FR-AMC as substrate preincubated for 10 mins followed by substrate addition and measured at 12 sec interval for 5 mins by fluorimetric analysis relative to control. Particulars: time 15.0 min. The method, boiled down:
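Recombinant rhodesain or cruzain (1 nM) in 0.1 M sodium acetate pH 5.5, 0.01% Triton X-100, 1 mM β-mercaptoethanol. Compound at a single concentration, either without or after 10 min enzyme pre-incubation. Inhibition is relative to DMSO, with E-64 as positive control. Done in duplicate (primary screen) or triplicate.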

Series [2] concerns the target T1, Cruzipain (Trypanosoma cruzi, UniProt P25779). The series can be described thus: Inhibition of recombinant Trypanosoma cruzi cruzain using Z-FR-AMC as substrate preincubated for 10 mins followed by substrate addition and measured at 12 sec interval for 5 mins by fluorimetric analysis. The method, boiled down: (§1)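 Cruzain (recombinant, 1 nM) in 0.1 M sodium acetate pH 5.5 with 0.01% Triton X-100 and 1 mM β-mercaptoethanol; Z-FR-AMC 2.5 µM, read at 340/440 nm every 12 s for 5 min, with or without 10 min enzyme–compound pre-incubation. […] For mechanism and Ki, 0.3–20.0 µM substrate and five inhibitor levels were used, with Lineweaver-Burk plots.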

The target of series [3] is T2, Rhodesain (Trypanosoma brucei rhodesiense, UniProt Q95PM0). The series can be described thus: Inhibition of recombinant Trypanosoma brucei rhodesain expressed in Pichia pastoris using Z-FR-AMC as substrate preincubated for 10 mins followed by substrate addition and measured at 12 sec interval for 5 mins by fluorimetric analysis. The method, boiled down:
(§2)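 Rhodesain (1 nM) with Z-FR-AMC (2.5 µM) in 0.1 M sodium acetate pH 5.5, 0.01% Triton X-100, 1 mM β-mercaptoethanol, with or without 10 min enzyme-compound pre-incubation. Fluorescence read at 340/440 nm. IC50 by four-parameter nonlinear regression from at least six concentrations in triplicate, with at least two independent runs. Mean ± SEM reported.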

Series [4] deals with Cruzipain (Trypanosoma cruzi) (UniProt P25779). Description: Inhibition of recombinant Trypanosoma cruzi cruzain at 100 uM preincubated for 10 mins in presence of 0.1% Triton X-100 relative to control. The method, boiled down:
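To test detergent sensitivity, cruzain was pre-incubated 10 min at room temperature with compound with no Triton X-100, 0.01% or 0.1% Triton X-100. Cleavage of Z-FR-AMC was then followed at pH 5.5 in acetate buffer. Percent inhibition was compared across detergent levels.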

For series [5] the target is unchanged. Description: Inhibition of recombinant Trypanosoma cruzi cruzain at 100 uM preincubated with enzyme for 5 mins followed by substrate addition in absence of BSA relative to control. In a few lines: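 For BSA sensitivity, compound was held 5 min with BSA (2 mg/mL in 0.001% Triton X-100), then 5 min with 1 nM cruzain, before substrate was added and activity monitored. Parallel runs omitted BSA under otherwise identical conditions.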

Series [6] deals with T2, Rhodesain. Description: Mixed inhibition of recombinant Trypanosoma brucei rhodesain expressed in Pichia pastoris by Lineweaver-Burk plot analysis. In a few lines: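 Rhodesain rates were measured at six or more Z-FR-AMC levels (0.3–20.0 µM) and five inhibitor levels, in pH 5.5 acetate buffer with 0.01% Triton X-100 and 1 mM β-mercaptoethanol. Read at 340/440 nm. Mechanism and Ki come from Michaelis–Menten nonlinear fits and Lineweaver–Burk linear regression.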

Series [7] deals with cathepsin S (Homo sapiens, UniProt P25774). Description: Inhibition of recombinant human cathepsin S expressed in Escherichia coli at 100 uM using Z-VVR-AMC as substrate and measured after 15 mins without preincubation by microplate reader based assay relative to control. Conditions: probe Z-VVR-AMC. The method, boiled down: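 Run with or without 5 min compound–enzyme pre-incubation. AMC fluorescence at 380/460 nm over 15 min. Inhibition relative to DMSO (2% final); E64 1 µM as positive control. Two independent experiments, each in triplicate.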
Chain of cathepsin S (P25774 whole entry): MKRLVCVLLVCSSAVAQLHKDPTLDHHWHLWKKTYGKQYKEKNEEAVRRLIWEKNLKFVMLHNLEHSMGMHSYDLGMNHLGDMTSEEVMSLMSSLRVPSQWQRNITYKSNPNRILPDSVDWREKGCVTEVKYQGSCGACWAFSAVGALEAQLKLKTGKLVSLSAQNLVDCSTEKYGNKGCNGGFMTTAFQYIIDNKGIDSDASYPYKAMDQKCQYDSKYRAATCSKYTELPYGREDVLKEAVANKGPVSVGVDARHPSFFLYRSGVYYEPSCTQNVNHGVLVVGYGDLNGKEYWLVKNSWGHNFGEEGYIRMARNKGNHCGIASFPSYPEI

Series [8] concerns Trypanosoma cruzi. The series can be described thus: Trypanocidal activity against Trypanosoma cruzi Y strain trypomastigotes infected in C57BL/6 mouse peritoneal macrophage assessed as reduction in number of trypomastigotes release at 50 uM and measured after day 3 to day 11 post-infection by Neubauer chamber method. The class given is functional, organism-based. Particulars: time 11.0 day. In a few lines:
(§3)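 Thioglycolate-elicited peritoneal macrophages from female C57BL/6 mice, 2 × 10^5/well, infected 2 h at 37°C with Y strain trypomastigotes at 5:1 (parasite:cell) and washed. They were then held with compound (3.125–50 µM) or IFN-γ 100 ng/mL. Trypomastigotes released into the supernatant were counted in a Neubauer chamber at several days after infection. Three independent experiments, each in triplicate.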

For series [9], the target named is T2, Rhodesain. The series can be described thus: Inhibition of recombinant Trypanosoma brucei rhodesain expressed in Pichia pastoris using Z-FR-AMC as substrate and measured at 12 sec interval for 5 mins without preincubation by fluorimetric analysis. In a few lines:
as §2

The target in series [10] is T1, Cruzipain. Description: Competitive inhibition of recombinant Trypanosoma cruzi cruzain by Lineweaver-Burk plot analysis. The method, boiled down:
as §1

Series [11] deals with Trypanosoma brucei brucei. The series can be described thus: Trypanocidal activity against Trypanosoma brucei brucei Squib 427 assessed as reduction in parasite viability. It is filed as functional, organism-based.
Series [12] relates to Trypanosoma cruzi. The series can be described thus: Trypanocidal activity against Trypanosoma cruzi Y strain trypomastigotes infected in C57BL/6 mouse peritoneal macrophage assessed as reduction in number of trypomastigotes release and measured after day 3 to day 11 post-infection by Neubauer chamber method. It is filed as functional, organism-based. Particulars: time 11.0 day. The method, boiled down: as §3

Series [13] deals with Peritoneal macrophage. Description: Cytotoxicity against C57BL/6 mouse peritoneal macrophages assessed as reduction in cell viability at 3.125 uM measured after 24 hrs by LDH release assay. The class given is cell-based. The method, boiled down:
(§4)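 Thioglycolate-elicited peritoneal macrophages from female C57BL/6 mice, 2 × 10^5/well, infected or not with T. cruzi Y trypomastigotes (5:1, 2 h). Either the cells got 3.125–50 µM compound or IFN-γ 100 ng/mL, or the parasites were pre-treated 1 h at 3.125 µM. LDH in supernatant measured at 24 h. Three experiments in triplicate.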
A general note: LDH in the medium is a marker of cell lysis.

Series [14] concerns Trypanosoma cruzi. Description: Trypanocidal activity against Trypanosoma cruzi Y strain trypomastigotes pretreated with compound at 3.125 uM infected in macrophage assessed as reduction in number of trypomastigotes release measured after 7 days by Neubauer chamber method. It is filed as functional, Peritoneal macrophage. Further details: scale not given: the % may be the effect or the level left. Conditions: time 7 day. The method, boiled down: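 Y strain trypomastigotes (1×10^6/mL) were incubated 1 h at 37°C in RPMIc with compound at 3.125 µM or medium alone. They were then pelleted, recounted and used to infect C57BL/6 peritoneal macrophages at 5:1 (parasite:cell) for 2 h. Trypomastigotes released into the supernatant were counted in a Neubauer chamber at 5, 7, 9 and 11 days. Three independent experiments, each in triplicate.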

Series [15] deals with Peritoneal macrophage. The series can be described thus: Cytotoxicity against C57BL/6 mouse peritoneal macrophage cells infected with 3.125 uM compound pretreated trypomastigotes and measured after 24 hrs by LDH release assay. It is filed as cell-based. In a few lines:
as §4

Series [16] relates to Peritoneal macrophage. The series can be described thus: Effect on nitric oxide production in Trypanosoma cruzi Y strain trypomastigotes infected in C57BL/6 mouse peritoneal macrophage measured after 11 days by Griess reagent based assay. The class given is functional, tissue-based. Conditions: time 11.0 day. In a few lines:
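Peritoneal macrophages from C57BL/6 mice, infected with T. cruzi Y trypomastigotes at 5:1 for 2 h and/or stimulated with compound or IFN-γ. Supernatant taken 11 days later and mixed with Griess reagent for 10 min. Absorbance read at 540 nm to give nitrite. Three independent experiments in triplicate.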
A general note: Griess reagent forms a coloured azo dye with nitrite.

T2 sequence (Q95PM0 whole entry): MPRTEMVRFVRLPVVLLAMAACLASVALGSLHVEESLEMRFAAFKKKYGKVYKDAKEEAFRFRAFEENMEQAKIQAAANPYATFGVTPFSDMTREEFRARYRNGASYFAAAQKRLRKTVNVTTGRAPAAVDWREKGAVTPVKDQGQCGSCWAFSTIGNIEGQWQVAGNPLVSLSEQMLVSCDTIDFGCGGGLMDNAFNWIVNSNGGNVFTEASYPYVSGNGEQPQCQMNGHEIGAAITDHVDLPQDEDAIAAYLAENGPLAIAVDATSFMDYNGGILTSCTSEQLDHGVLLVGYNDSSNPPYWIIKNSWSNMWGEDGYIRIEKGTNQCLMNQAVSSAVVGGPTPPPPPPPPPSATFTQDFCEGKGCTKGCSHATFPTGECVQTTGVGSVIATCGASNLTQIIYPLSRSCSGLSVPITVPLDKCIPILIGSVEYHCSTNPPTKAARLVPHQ
Chain of Cruzipain (Trypanosoma cruzi) (P25779 123-467 limits assumed): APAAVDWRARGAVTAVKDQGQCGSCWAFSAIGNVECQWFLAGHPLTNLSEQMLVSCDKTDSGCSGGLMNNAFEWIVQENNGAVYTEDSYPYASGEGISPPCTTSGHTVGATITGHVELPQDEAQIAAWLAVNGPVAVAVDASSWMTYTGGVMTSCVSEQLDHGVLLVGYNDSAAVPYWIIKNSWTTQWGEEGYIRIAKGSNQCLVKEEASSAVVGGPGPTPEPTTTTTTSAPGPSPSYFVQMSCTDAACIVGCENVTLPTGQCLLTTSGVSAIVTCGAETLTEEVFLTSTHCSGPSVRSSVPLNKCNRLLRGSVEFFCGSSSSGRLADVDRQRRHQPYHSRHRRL
T1 sequence (P25779 whole entry): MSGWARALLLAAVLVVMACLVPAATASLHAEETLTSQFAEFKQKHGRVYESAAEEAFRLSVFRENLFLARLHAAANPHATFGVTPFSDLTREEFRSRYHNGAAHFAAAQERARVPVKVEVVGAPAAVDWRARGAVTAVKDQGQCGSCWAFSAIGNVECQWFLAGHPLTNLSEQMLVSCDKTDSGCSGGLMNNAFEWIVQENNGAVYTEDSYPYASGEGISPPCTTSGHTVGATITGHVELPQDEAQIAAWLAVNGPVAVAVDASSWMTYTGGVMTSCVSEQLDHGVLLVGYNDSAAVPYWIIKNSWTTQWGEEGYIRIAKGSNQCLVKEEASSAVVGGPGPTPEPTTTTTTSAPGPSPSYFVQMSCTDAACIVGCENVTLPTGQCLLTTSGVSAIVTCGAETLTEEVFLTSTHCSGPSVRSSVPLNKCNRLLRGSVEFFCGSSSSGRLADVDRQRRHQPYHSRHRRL

As to `Cn1c(=O)n(C)c2cc(CNCCNc3ccnc4cc(Cl)ccc34)ccc21`, the inhibition in [1] turned out to be 79.7%; in series [4] it was 56.4%; in series [5], 62.1%. The half-maximal inhibitory concentration (IC50) worked out at 51 µM in series [2] and 38 µM in series [3]. Moreover, in series [6], the Ki came out at 10 µM. For the same compound, the inhibition at 0.25 h, 100 µM in series [7] was 4.7%. Moreover, the result in [8] was Active.

For the compound `Cl.Cl.Clc1cc(Br)ccc1-c1ccc(CNCC2CCNCC2)o1`, the inhibition was 56.7% in series [1], 76.7% in series [4] and 86.2% in series [5]. The IC50 in series [9] is 53 µM; in [11] it was 0.1 µM. The Ki in series [10] amounted to 3 µM. Besides, in series [7], the inhibition at 0.25 h, 100 µM turned out to be 27.1%. Besides, in series [8], the result was Active. Also, the Activity result in series [12] was “Dose-dependent effect”; in [13], “Non-Toxic”; in series [14], 60%; in series [15], 30%. Further, the outcome in series [16] was inactive.
